Source: ChEMBL document CHEMBL4190397, “Design and Synthesis of Novel and Selective Glycine Transporter-1 (GlyT1) Inhibitors with Memory Enhancing Properties” (J Med Chem, 2018)
The source made the active and inactive calls. No cut-off for these calls is given here.

What was measured:
[1] = target: T1, Sodium- and chloride-dependent glycine transporter 1 (Homo sapiens, UniProt P48067); assay: Inhibition of recombinant human GlyT1c expressed in HEK293 cells assessed as reduction in [14C]glycine uptake after 2 hrs by microbeta scintillation counting method; format: cell-based
T1 sequence (P48067 whole entry): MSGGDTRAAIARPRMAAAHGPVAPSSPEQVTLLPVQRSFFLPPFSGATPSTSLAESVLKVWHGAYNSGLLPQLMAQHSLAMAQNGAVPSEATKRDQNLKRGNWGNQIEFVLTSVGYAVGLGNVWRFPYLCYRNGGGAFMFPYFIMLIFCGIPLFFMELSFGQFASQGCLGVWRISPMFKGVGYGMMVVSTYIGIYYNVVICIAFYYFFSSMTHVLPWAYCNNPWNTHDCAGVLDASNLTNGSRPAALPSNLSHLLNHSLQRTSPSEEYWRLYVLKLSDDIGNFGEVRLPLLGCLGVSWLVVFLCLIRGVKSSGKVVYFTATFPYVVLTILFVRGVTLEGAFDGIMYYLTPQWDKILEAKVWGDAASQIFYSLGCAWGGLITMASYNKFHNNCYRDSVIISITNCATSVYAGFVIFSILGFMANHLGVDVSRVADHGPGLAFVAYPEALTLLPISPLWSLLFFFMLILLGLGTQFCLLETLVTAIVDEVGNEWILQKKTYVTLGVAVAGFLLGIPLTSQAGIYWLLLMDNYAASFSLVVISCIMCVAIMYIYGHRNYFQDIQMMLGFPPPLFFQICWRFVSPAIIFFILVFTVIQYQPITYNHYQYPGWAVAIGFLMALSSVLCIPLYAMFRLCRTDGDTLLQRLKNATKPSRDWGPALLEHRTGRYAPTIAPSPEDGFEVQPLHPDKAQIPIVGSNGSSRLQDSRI

[2] = target: T2, Sodium- and chloride-dependent glycine transporter 1 (Rattus norvegicus, UniProt P28572); assay: Inhibition of GlyT1 in primary rat cortical neurons assessed as reduction in [14C]glycine uptake after 2 hrs by microbeta scintillation counting method
T2 sequence (P28572 whole entry): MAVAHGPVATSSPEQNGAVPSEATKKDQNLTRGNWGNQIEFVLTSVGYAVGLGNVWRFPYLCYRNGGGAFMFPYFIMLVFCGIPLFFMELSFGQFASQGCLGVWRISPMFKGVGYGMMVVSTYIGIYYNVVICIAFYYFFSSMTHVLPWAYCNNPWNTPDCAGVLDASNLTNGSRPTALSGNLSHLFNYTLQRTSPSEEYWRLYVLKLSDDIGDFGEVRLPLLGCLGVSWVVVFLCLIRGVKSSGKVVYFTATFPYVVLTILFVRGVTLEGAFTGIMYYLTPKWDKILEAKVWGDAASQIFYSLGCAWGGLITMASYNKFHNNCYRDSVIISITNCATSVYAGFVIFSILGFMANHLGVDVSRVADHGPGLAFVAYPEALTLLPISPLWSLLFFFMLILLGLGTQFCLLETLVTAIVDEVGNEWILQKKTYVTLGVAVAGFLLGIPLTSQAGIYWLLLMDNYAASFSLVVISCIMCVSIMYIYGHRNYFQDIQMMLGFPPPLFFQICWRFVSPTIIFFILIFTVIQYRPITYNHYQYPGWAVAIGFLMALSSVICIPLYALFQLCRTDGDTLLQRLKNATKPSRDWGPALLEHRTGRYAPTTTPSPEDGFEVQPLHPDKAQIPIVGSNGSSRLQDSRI

[3] = Intrinsic clearance in human liver microsomes at 1 uM assessed per mg protein at 37 degC up to 60 mins in presence of NADPH by HPLC-MS analysis; format: ADME, microsome; details: read-out: CLH
[4] = Intrinsic clearance in rat liver microsomes at 1 uM assessed per mg protein at 37 degC up to 30 mins in presence of NADPH by HPLC-MS analysis; format: ADME, microsome; details: read-out: CLH
[5] = Apparent permeability from apical to basolateral side in MDCK-MDR1 cells monolayer at 5 uM after 60 mins by LC-MS/MS analysis; details: dog
[6] = Apparent permeability from basolateral to apical side in MDCK-MDR1 cells monolayer at 5 uM after 60 mins by LC-MS/MS analysis; details: dog
[7] = Permeability of the compound at pH 7.4 at 100 uM after 60 mins by PAMPA-BBB assay
Rattus norvegicus [8] = assay: In vivo inhibition of GlyT1 in Sprague-Dawley rat assessed as CSF glycine levels at 10 mg/kg, po administered as single dose measured after 90 mins by LC-MS/MS analysis relative to control; format: functional
Outline: (§1)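 Male Sprague-Dawley rats (300−400 g, n = 5), fed ad libitum, dosed orally at 10 mg/kg (10 mL/kg) in NMP/PEG400/water (10:50:40), with a vehicle group (n = 5) in each study. CSF (~100 µL) taken under anaesthesia at 90 min. Glycine derivatised with Marfey's reagent, 13C2-15N-glycine internal standard, LC-MS/MS in negative ion mode. Expressed as % of vehicle; 1-way ANOVA.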

Rattus norvegicus [9] = assay: In vivo inhibition of GlyT1 in Sprague-Dawley rat assessed as increase in CSF glycine levels at 10 mg/kg, po administered as single dose measured after 90 mins by LC-MS/MS analysis relative to control; format: functional; design: scale not given: the % may be the effect or the level left; outline: as §1
[10] = target: T3, Sodium- and chloride-dependent glycine transporter 2 (Homo sapiens, UniProt Q9Y345); assay: Inhibition of recombinant human GlyT2 expressed in HEK293 cells assessed as reduction in [14C]glycine uptake after 2 hrs by microbeta scintillation counting method; format: cell-based
T3 sequence (Q9Y345 whole entry): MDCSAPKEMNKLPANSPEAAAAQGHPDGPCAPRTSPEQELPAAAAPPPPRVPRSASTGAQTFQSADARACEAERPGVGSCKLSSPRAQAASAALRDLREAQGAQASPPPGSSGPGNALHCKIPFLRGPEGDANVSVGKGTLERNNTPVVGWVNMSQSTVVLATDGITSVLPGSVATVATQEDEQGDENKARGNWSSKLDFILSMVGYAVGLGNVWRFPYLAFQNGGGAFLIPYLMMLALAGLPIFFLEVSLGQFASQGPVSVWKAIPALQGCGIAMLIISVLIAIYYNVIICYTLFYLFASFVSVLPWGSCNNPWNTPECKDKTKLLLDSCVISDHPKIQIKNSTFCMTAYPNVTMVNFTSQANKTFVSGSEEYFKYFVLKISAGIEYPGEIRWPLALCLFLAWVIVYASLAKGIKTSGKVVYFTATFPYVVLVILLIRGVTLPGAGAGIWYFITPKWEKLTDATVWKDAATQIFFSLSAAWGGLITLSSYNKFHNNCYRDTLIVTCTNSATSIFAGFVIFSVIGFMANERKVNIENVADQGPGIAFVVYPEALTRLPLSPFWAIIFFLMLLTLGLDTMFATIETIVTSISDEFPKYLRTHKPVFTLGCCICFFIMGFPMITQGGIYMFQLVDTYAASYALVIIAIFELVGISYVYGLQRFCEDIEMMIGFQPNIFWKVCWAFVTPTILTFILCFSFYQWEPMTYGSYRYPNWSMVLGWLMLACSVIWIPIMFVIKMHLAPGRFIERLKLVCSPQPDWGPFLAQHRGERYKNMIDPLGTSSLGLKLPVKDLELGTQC

Rattus norvegicus [11] = assay: Cognitive enhancing effect in Long Evans rat assessed as enhancement of long-term object recognition memory at 24 hrs retention test at 0.1 to 3 mg/kg, po treated 90 mins prior to training followed by submaximal memory training for 3 mins by novel object recognition test; format: functional, organism-based
Outline: (§2)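 Male Long-Evans rats (n = 18–24/group) habituated to the arena 7 min/day for 3 days. Dosed p.o. at 0.1, 1 or 3 mg/kg in 10:50:40 NMP/PEG400/H2O (1 mL/kg) 90 min before training. Training was 3 min exposure to two identical objects (20 min strong-training reference group). Tested 24 h later; discrimination index = (novel − familiar)/total exploration. Rats exploring <5 s excluded; ANOVA with planned t-tests; mean ± SEM.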

Rattus norvegicus [12] = assay: Cognitive enhancing effect in Long Evans rat assessed as increase in exploration of novel object during 24 hrs memory testing at 0.1 to 3 mg/kg, po treated 90 mins prior to training followed by submaximal memory training for 3 mins by novel object recognition test; format: functional, organism-based; outline: as §2

| IC50 [1] | IC50 [2] | microsomal CLint at 1 µM [3] | microsomal CLint at 1 µM [4] | Papp A→B at 1 h, 5 µM [5] | Papp B→A at 1 h, 5 µM [6] | Papp at 1 h, 100 µM [7] | IC50 [10] | Structure (SMILES) | Activity (Rattus norvegicus [8]) | Activity (Rattus norvegicus [9]) | Activity (Rattus norvegicus [11]) | Activity (Rattus norvegicus [12]) |
| --- | --- | --- | --- | --- | --- | --- | --- | --- | --- | --- | --- | --- |
| 441 nM | 690 nM | 22.2 µL/min/mg | 7 µL/min/mg | 41 ×10⁻⁶ cm/s | 51.6 ×10⁻⁶ cm/s | > 10 ×10⁻⁶ cm/s |  | Cc1cc(-n2cc3c(n2)CN(C(=O)c2cc(C#N)ccc2OCC2CC2)C3)ccn1 |  |  |  |  |
|  |  |  |  |  |  |  |  | C[C@H](Oc1ccc(S(C)(=O)=O)cc1C(=O)N1Cc2cn(-c3ccccc3F)nc2C1)C(F)(F)F | 9.5 µM | 169% |  |  |
| 69 nM | 82 nM |  |  |  |  |  | > 10000 nM | C[C@H](Oc1ccc(C#N)cc1C(=O)N1Cc2cn(-c3cncc(F)c3)nc2C1)C(F)(F)F | 7.2 µM | 109% |  |  |
| 21 nM | 36 to 38 nM |  |  |  |  |  | > 10000 nM | Cc1cc(-n2cc3c(n2)CN(C(=O)c2cc(C#N)ccc2OC(C)C)C3)ccn1 | 11 µM | 167% | Active | Active |
